The entries come from a sample that favours hits as a whole.
ABCB6 inh 2 = human ABCB6 transporter inhibition; Q9NP58; fluorescence ratio to DMSO, % at 10 µM; AID 602162; K562-ABCB6 porphyrin accumulation, flow cytometry, 1 h; hits give low values; actives 0.19% (n = 360,000);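 active = fluorescence ratio to DMSO below 75%, the collection mean minus 3 SD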;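 note: signal is porphyrin accumulated inside mitochondria; 100% equals median channel fluorescence of DMSO control wells; lower ratio means ABCB6 inhibition with less porphyrin fluorescence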
FLuc inhib CS = inhibits firefly luciferase, flagging false hits in luciferase inhibition screens; ATPLite firefly luciferase biochemical luminescence, 10 min; actives 1.5% (n = 200,000); P08659; inhibition, % at 10 µM;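 active = inhibition above about 50% when tested at 10 µM, limit read from the data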
ABCG2 inh = blocks JC-1 efflux by human ABCG2 transporter. actives 0.1% (n = 190,000). IgMXP3 cells, flow cytometry. Q9UNQ0. inhibition, % at 6.6 µM;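 active = inhibition above 80%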;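 note: 0% = DMSO and 100% = nicardipine control wells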
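material = IgMXP3 (ABCG2) plus far-red-tagged CCRF-Adr (ABCB1) cells | amount = 3 million cells/mL, equal mix of both lines | also added = JC-1 transporter substrate | dosing = one concentration, 6.6 µM final | schedule = 10 min at 25 °C | measured by = flow cytometric JC-1 green MFI at 530 nm | read-out basis = percent efflux inhibition, scaled nicardipine 100% to DMSO 0%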
Diaphorase act = activates diaphorase or chemically reduces, flagging diaphorase assay artifacts | Diaphorase/resazurin coupled assay, resorufin fluorescence, 16 min; hits give high values; 1 = vehicle wells, 0 = NADH-free wells | activation factor at 20 µM | actives 0.005% (n = 190,000);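 active = diaphorase activity raised at least twofold by the compound at 20 µM; inactive = activation factor below 2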
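Assay system: bacterial diaphorase enzyme (C. kluyveri) / Input: enzyme 0.07 U/mL final / Medium: 50 mM HEPES pH 7.4 with 4.542 mM MgCl2, 0.005% Tween 20 / Doses: single compound dose of 20 µM, 1% DMSO final / Incubation: 16 min enzyme reaction, ambient temperature / Signal: fluorescence, excitation 544 nm and emission 590 nm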
ABCB1 block = inhibitors of human ABCB1 transporter, ABCG2 counter-screen. P08183. inhibition, % at 6.6 µM. actives 0.067% (n = 190,000). CCRF-Adr cells, JC-1 efflux, flow cytometry. AID 1326; in the data active = inhibition above about 40%;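 note: 0% = vehicle and 100% = reference inhibitor; higher value means more JC-1 retained so stronger ABCB1 efflux block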
Target sequence (P08183 whole entry, looked up): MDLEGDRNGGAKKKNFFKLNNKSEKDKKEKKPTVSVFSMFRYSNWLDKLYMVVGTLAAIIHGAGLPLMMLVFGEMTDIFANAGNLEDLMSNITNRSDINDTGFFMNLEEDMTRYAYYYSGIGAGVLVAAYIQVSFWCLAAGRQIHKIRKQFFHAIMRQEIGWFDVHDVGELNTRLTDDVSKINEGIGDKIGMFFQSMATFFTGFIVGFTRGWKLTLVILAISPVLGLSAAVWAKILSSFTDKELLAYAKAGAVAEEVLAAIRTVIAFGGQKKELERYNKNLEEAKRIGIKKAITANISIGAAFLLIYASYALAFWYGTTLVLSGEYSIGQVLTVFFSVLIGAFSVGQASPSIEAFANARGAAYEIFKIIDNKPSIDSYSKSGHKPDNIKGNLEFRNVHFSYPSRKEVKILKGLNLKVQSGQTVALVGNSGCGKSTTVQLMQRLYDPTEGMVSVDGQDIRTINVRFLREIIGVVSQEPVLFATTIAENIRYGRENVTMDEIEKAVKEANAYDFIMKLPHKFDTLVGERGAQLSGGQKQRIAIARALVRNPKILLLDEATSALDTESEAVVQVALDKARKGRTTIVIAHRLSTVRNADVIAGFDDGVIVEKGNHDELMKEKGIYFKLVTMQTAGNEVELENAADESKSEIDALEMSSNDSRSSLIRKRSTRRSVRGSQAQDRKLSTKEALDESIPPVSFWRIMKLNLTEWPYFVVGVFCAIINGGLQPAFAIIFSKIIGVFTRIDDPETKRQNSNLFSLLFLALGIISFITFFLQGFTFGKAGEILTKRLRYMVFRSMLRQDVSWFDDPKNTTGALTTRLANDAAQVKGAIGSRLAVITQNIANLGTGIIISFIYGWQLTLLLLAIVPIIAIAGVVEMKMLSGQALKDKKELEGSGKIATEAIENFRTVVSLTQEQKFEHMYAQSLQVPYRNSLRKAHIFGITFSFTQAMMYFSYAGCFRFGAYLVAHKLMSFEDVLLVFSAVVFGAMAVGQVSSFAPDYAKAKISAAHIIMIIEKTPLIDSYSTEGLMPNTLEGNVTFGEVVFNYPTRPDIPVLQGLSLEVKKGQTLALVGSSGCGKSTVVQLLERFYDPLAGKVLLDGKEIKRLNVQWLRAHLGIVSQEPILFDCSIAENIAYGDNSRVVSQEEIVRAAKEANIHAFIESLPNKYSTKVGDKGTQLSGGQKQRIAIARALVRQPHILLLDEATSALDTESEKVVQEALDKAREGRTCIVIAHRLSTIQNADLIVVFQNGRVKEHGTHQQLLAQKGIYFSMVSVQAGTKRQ
FLuc act counter = firefly luciferase counter-screen for stimulation assays; P08659; 200,000 tested, under 10 active; activation factor at 10 µM; ATPlite luciferase biochemical, luminescence, 10 min; 0 = ATP-free wells, 1 = DMSO control; AID 1027;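 active = luciferase activation factor, scaled between plate controls, of at least 2 with compound at 10 µM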
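Assay system – cell-free luciferase reagent · Medium – PBS-based ATP solution · Dosing – test compounds dosed from 2 mM stocks in 100% DMSO · Timing – 10 min, room temperature · Technique – light output (luminescence) · Measure – luminescence gain marking luciferase activators · Controls – No-ATP low control, compound-free enzyme-plus-ATP high control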
Active calls of the source: *; / = not tested or not shown.

SMILES	ABCB6 inh 2	FLuc inhib CS	ABCG2 inh	Diaphorase act	ABCB1 block	FLuc act counter
COc1cccc(C(=O)Nc2ccc(-c3nnc(-c4ccco4)o3)cc2)c1	91	-4	-1	1	-1	1
CCOC(=O)CSc1ccc(-c2nc3cc(C)c(C)cc3[nH]2)cn1	93	64*	30	1.1	-2	0.4
CCCCNC1=CC(=O)C(=O)c2ccccc21	101	3	1	/	0	1
CCOc1ccc(/C=N/NC(=O)c2[nH]ncc2Br)c(O)c1	98	91*	-7	0.9	-1	0.1
Cc1nn(-c2ccccc2)c(Cl)c1/C=N/Nc1nc2ccccc2[nH]1	89	65*	16	0.9	2	0.4
O=c1[nH]c2ccccc2cc1-c1nnn(-c2ccc(Cl)c(Cl)c2)n1	106	/	/	/	/	/
CCOC(=O)c1ccc(Nc2ncnc3nc[nH]c23)cc1	93	50*	4	0.9	0	0.5
C/C(=N\NC(=O)c1ccccc1O)c1ccc(Br)s1	96	79*	5	1	-1	0.2
CCN(C(=O)COC(=O)C1CC1C)c1c(N)n(Cc2ccccc2)c(=O)[nH]c1=O (centres undefined)	101	/	/	/	/	/
Clc1cccc(Cl)c1/C=C/c1nc2ccccc2[nH]1	96	82*	24	0.9	2	0.2
O=C(Nc1nc2ccccc2[nH]1)c1cc2ccccc2o1	97	75*	0	0.9	0	0.3
CCOc1ccc2nc(NC(=O)CSc3nnc(-c4ccncc4)n3CC3CCCO3)sc2c1 (centres undefined)	98	68*	/	0.9	/	0.3
Cc1ccc2[nH]c(C(=O)NCCN3CCCC3)cc2c1	98	/	/	/	/	/
O=C(/C=C/c1ccccc1)C1C(=O)c2ccccc2C1=O	98	95*	-2	1	-1	0
COc1ccccc1OCCSc1nc2ccccc2n1CC(=O)O	96	/	/	/	/	/
COc1ccccc1OCC(=O)Nc1ccccn1	101	71*	15	0.8	1	0.3
CN(C)S(=O)(=O)c1ccc(-c2cn3ccccc3n2)cc1	95	74*	4	1	-1	0.3
Cc1ccc2nc(/C(C#N)=C\c3ccc(N4CCOCC4)o3)[nH]c2c1	173	62*	0	0.6	1	0.4
Cc1cccc(/C(N)=N/OC(=O)c2ccco2)c1	91	56*	3	0.9	0	0.4
COCOCCn1cc(CN2CCS(=O)(=O)N(Cc3ccc(-c4ccc(OC)c(OC)c4)cc3)C(CC(C)C)C2=O)nn1 (centres undefined)	95	/	/	/	/	/
COc1ccc(-c2nnc(-c3cc4ccccc4oc3=O)o2)cc1	97	5	4	1.1	1	0.9
O=C(NCCNc1ccccc1[N+](=O)[O-])c1cc(F)c(F)cc1Cl	104	/	/	/	/	/
COc1ccc2c(c1OC)C(=O)N(c1ccc(C)c(C)c1)C2=O	99	5	11	1	1	0.9
O=C(O)[C@H](Cc1ccccc1)NC(=O)N1CCN(c2ccccc2)CC1	97	/	/	/	/	/
COc1ccc(C(=O)NCCS(=O)(=O)N2CCc3ccccc3C2)cc1	103	/	/	/	/	/
SMILES	ABCB6 inh 2	FLuc inhib CS	ABCG2 inh	Diaphorase act	ABCB1 block	FLuc act counter
Clc1ccc(-c2nnc(NC3=NCCCCC3)o2)cc1	96	78*	5	0.9	0	0.2
C[C@]12c3[nH]c4ccccc4c3CCN1C(=O)C(CC(=O)NCCN1CCOCC1)C[C@@H]2C(=O)N1CCCCC1 (some centres undefined)	107	/	/	/	/	/
Cc1ccc(CNC(=O)C2CCN(C(=O)Nc3ccccc3)CC2)cc1	95	/	/	/	/	/
O=C(COc1ccc(Br)cc1F)Nc1nnc(C2CC2)s1	99	/	/	/	/	/
COc1ccc(C(=O)NNC(=S)Nc2ccccc2)cc1	101	57*	4	0.9	0	0.4
CN(C)S(=O)(=O)c1cccc(COC(=O)CCNC(=O)c2ccc([N+](=O)[O-])cc2)c1	97	/	/	/	/	/
CCCCCCc1cc2cc(-c3nnc(-c4ccccc4OC)o3)c(=O)oc2cc1O	308	-7	38	0.9	21	1.1
COc1cc(/C=N/O)ccc1OCc1ccc(C(=O)O)cc1	92	88*	2	0.9	0	0.1
Cc1cc(C(=O)N2CCCC(N3CCN(c4ccccc4C)CC3)C2)no1 (centres undefined)	94	/	/	/	/	/
N#C/C(=C\c1ccc2c(c1)OCCO2)C(=O)Nc1ccc(C(=O)O)cc1	95	/	/	/	/	/
COc1ccc(/C=N\NC(=O)C2=NNC(=O)C2C)cc1 (centres undefined)	92	69*	9	1	0	0.3
N/C(=N\OC(=O)c1cccs1)c1cccc(Br)c1	115	87*	33	0.8	0	0.1
c1ccc2cc(OCc3nc4ccccc4[nH]3)ccc2c1	98	73*	18	0.9	3	0.3
O=C(CCNS(=O)(=O)c1ccc(Br)cc1)NC1CCC(O)CC1 (centres undefined)	97	/	/	/	/	/
COc1cccc2cc(-c3cn4ccc(C)cc4n3)c(=O)oc12	96	/	/	/	/	/
NNc1nc(-c2ccccc2)nc2sc3c(c12)CCCC3	108	84*	9	0.9	1	0.2
Cc1ccc(S(=O)(=O)N2CCCNCC2)cc1	97	/	/	/	/	/
CC(C)(C)S(=O)(=O)c1cnc2c(-c3ccc(Cl)cc3)cnn2c1N	102	-5	9	1	1	1
COc1nc(-c2ccc(C)cc2)ccc1-c1noc(-c2ccco2)n1	104	-5	6	0.9	0	1.1
C=CCSc1nnc(NC(=O)c2c(CC)noc2C)s1	98	/	/	/	/	/
O=C(C[n+]1ccn(-c2ccccc2)c1)c1ccc([N+](=O)[O-])cc1	87	/	/	/	/	/
Cn1c(CNC(=O)c2ccc3c(c2)OCO3)nnc1SCC(=O)Nc1ccccc1F	98	/	/	/	/	/
O=C1CCC(=O)N1c1ccc(-c2nc3ccccc3s2)cc1	106	88*	5	0.8	0	0.1
Cc1ccc(Nc2nc(CSc3nnc(-c4ccccc4)n3C)cs2)cc1	100	86*	4	0.8	1	0.1
Cc1cccc(C2=N/C(=C\c3cccs3)C(=O)O2)c1	101	65*	4	0.8	-1	0.3
c1ccc(-c2noc(CC3CCCCC3)n2)nc1	96	52*	1	0.8	0	0.5
O=C(N/N=C1\CCCc2ccccc21)c1ccc([N+](=O)[O-])cc1	101	61*	0	1	0	0.4
COc1ccc(-c2cc(C#N)nc(Cl)n2)cc1	107	/	/	/	/	/
COCCNC(=O)Cn1nc(-c2ccccc2C)ccc1=O	96	/	/	/	/	/
